The test system of data set [1] is Trypanosoma cruzi. Nature of the data set: Antitrypanosomal activity against Trypanosoma cruzi Tulahuen 2 epimastigotes assessed as inhibition of parasite growth after 5 days. It counts as functional. The note with it: Trypanosoma cruzi, Tulahuen 2, 120 h; read-out: ID50 (the source's name). Summed up: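 Stationary-phase (10-day) Tulahuen 2 epimastigotes inoculated at 1×10^6 cells/mL in BHI-Tryptose + 5% FBS, 28 °C, drug added from DMSO stock (final DMSO ≤0.4%; control 0.4% DMSO). Growth followed as A600; inhibition from day-5 vs day-0 absorbance relative to control. ID50 = concentration reducing absorbance ratio to 50%; three independent experiments.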

Data set [2] has as its system Trypanosoma cruzi. Kind of data set: Trypanocidal activity against Trypanosoma cruzi CL Brener amastigotes infected in Vero cells assessed as parasite infection at 5 uM after 72 hrs. It counts as functional. The gist of the method:
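Vero cells (4×10^7/L) on coverslips in modified Eagle's medium + 3% FBS, 37 °C; after 24 h infected with trypomastigotes (5×10^9/L) ± compound. Non-internalized parasites removed at 24 h, fresh medium ± compound, 72 h further incubation; May-Grünwald-Giemsa stain, 500 cells scored for % infected and amastigotes per cell; endocytic index = product of the two.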

A short description of data set [3]: Selective index, ratio of ID50 for mouse J774 cells to ID50 for Trypanosoma cruzi Tulahuen 2.
The subject of data set [4] is Trypanosoma cruzi. Nature of the data set: Inhibition of Mitochondrial dehydrogenase in Trypanosoma cruzi Y epimastigotes at 20 uM after 30 to 240 mins by MTT dye reduction assay in relative to control. Summed up: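 Y-strain epimastigotes, 10^6 per well in 500 µL, 20 μM compound, 28 °C for 30–240 min with time-matched untreated controls. MTT (50 µL of 5 mg/mL) added for 4 h more, stopped with acidic isopropanol, A570 read; activity expressed as % of untreated parasites.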
(Tetrazolium dyes change colour on reduction, which living cells bring about.)

The test system of data set [5] is Trypanosoma cruzi. Nature of the data set: Antitrypanosomal activity against Trypanosoma cruzi CL Brener trypomastigotes infected in Vero cells assessed as parasite lysis at 10 uM after 26 hrs relative to untreated control. It counts as functional. Summed up: (§1)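 Cell-culture trypomastigotes released from infected Vero cells (37 °C, 5% CO2, 5–7 days), collected by centrifugation and allowed 4 h at 37 °C to swim off. Supernatant parasites exposed to 10.0–50.0 μM for 2–26 h; lysis counted in a Neubauer chamber relative to untreated parasites; three independent experiments.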

Data set [6] has as its system Leishmania braziliensis. Nature of the data set: Inhibition of Mitochondrial dehydrogenase in Leishmania braziliensis MHOM/BR/00/LTB300 at 20 uM after 30 to 240 mins by MTT dye reduction assay in relative to control.
Data set [7] can be described thus: Cytotoxicity against mouse J774 cells. Conditions: read-out: ID50 (the source's name). The data set is classed as cell-based.
The subject of the next data set is J774. Nature of the data set: Cytotoxicity against mouse J774 cells at 100 uM relative to 5-((hydroxyimino)methyl)-2,2-dimethyl-2H-benzo[d]imidazole 1,3-dioxide. It counts as cell-based. The note with it: j774, 100 µM.
The subject of data set [8] is Leishmania braziliensis. Nature of the data set: Antiparasitic activity against Leishmania braziliensis MHOM/BR/00/LTB300 after 5 days by MTT assay. Conditions: MHOM/BR/00/LTB300, 120 h, read-out: ID50. It counts as functional. The gist of the method: (§2)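 Epimastigotes (T. cruzi strains, BHI-Tryptose + 5% FBS, 28 °C) or L. braziliensis LTB300 promastigotes (axenic RPMI + 5% FBS, 28 °C) from exponential culture in 24-well plates; compounds from DMSO stock added for 5 days. Washed in PBS, 0.4 mg/mL MTT at 37 °C for 3 h, formazan dissolved in DMSO, OD595 read. Triplicate per concentration, six growth controls; 1.0–50.0 μM dose-response, ID50 = concentration reducing absorbance ratio to 50%; three independent experiments.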

Data set [9] relates to Trypanosoma cruzi. Nature of the data set: Antitrypanosomal activity against Trypanosoma cruzi CL Brener epimastigotes assessed as parasitic cytotoxicity at 25 uM after 5 days by MTT assay. The data set is classed as functional. The gist of the method: (§3)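 Single 25 μM dose for 5 days on exponential-phase epimastigotes in BHI-Tryptose + 5% FBS, 24-well plates; MTT 0.4 mg/mL, 3 h at 37 °C after PBS wash, formazan in DMSO, OD595. PCyt = [[…] (ODd − ODdm)/(ODc − ODcm)] × 100 with medium-only blanks, compound-in-medium blanks and growth controls; three independent experiments.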

The test system of data set [10] is Trypanosoma cruzi. Kind of data set: Antitrypanosomal activity against Trypanosoma cruzi CL Brener trypomastigotes infected in Vero cells assessed as parasite lysis at 10 uM after 2 hrs relative to untreated control. It counts as functional. Summed up:
as §1

The subject of data set [11] is Trypanosoma cruzi. Kind of data set: Decrease of glucose uptake in Trypanosoma cruzi Y epimastigotes after 4 hrs relative to control. The data set is classed as functional, organism-based. Summed up: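 Y-strain epimastigotes (80×10^6/mL) washed and resuspended in PBS with 1 mM glucose, exposed 4 h to 20 μM compound from DMSO. Parasite-free supernatant refluxed 1 h with Benedict's reagent; remaining glucose quantified at 700 nm against a calibration curve.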

Data set [12] deals with Trypanosoma cruzi. Nature of the data set: Antitrypanosomal activity against Trypanosoma cruzi CL Brener trypomastigotes infected in Vero cells assessed as parasite lysis at 50 uM after 19 hrs relative to untreated control. It counts as functional. The gist of the method: as §1
For data set [13], the system named is Trypanosoma cruzi. Kind of data set: Antitrypanosomal activity against Trypanosoma cruzi CL Brener trypomastigotes infected in Vero cells assessed as parasite lysis at 10 uM after 22 hrs relative to untreated control. It counts as functional. The gist of the method:
as §1

Data set [14] concerns Trypanosoma cruzi. Nature of the data set: Antitrypanosomal activity against Trypanosoma cruzi Y epimastigotes after 5 days by MTT assay. It counts as functional. The note with it: 120 h, read-out: ID50. Summed up: as §2
Data set [15] deals with Trypanosoma cruzi. Kind of data set: Antitrypanosomal activity against Trypanosoma cruzi Colombiana assessed as parasitic cytotoxicity at 25 uM after 5 days by MTT assay. The data set is classed as functional. Summed up: as §3
Data set [16] has as its system Trypanosoma cruzi. Nature of the data set: Reduction of end products excretion levels in Trypanosoma cruzi Y epimastigotes after 2 days by [1H]NMR method. It counts as functional, organism-based. The gist of the method: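 Y-strain epimastigotes treated 2 days with 5 μM compound; culture centrifuged 1500 g, 10 min, 4 °C, parasite-free supernatant stored at −20 °C. Supernatant plus DMF internal standard and D2O run by 1H NMR with water suppression; metabolite peaks confirmed by spiking and standards, compared to untreated and parasite-free medium.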

For data set [17], the system named is Trypanosoma cruzi. Kind of data set: Antitrypanosomal activity against Trypanosoma cruzi CL Brener trypomastigotes infected in Vero cells assessed as parasite lysis at 10 uM after 3 hrs relative to untreated control. It counts as functional. The gist of the method: as §1
The nature of data set [18]: Selective index, ratio of ID50 for mouse J774 cells to ID50 for Leishmania braziliensis LTB300.
For data set [19], the system named is Trypanosoma cruzi. Kind of data set: Trypanocidal activity against Trypanosoma cruzi CL Brener amastigotes infected in Vero cells assessed as parasite infection at 2.5 uM after 72 hrs.
In data set [20] the test system is Trypanosoma cruzi. Nature of the data set: Antitrypanosomal activity against Trypanosoma cruzi CL Brener trypomastigotes infected in Vero cells assessed as parasite lysis at 25 uM after 19 hrs relative to untreated control. The data set is classed as functional. The gist of the method:
as §1

Data set [21] concerns Trypanosoma cruzi. Kind of data set: Antitrypanosomal activity against Trypanosoma cruzi CL Brener epimastigotes after 5 days by MTT assay. The note with it: 120 h, read-out: ID50. The data set is classed as functional. Summed up: as §2
In data set [22] the test system is Trypanosoma cruzi. Nature of the data set: Antitrypanosomal activity against Trypanosoma cruzi CL Brener trypomastigotes infected in Vero cells assessed as parasite lysis at 5 uM after 22 hrs relative to untreated control. The data set is classed as functional.
Data set [23] concerns Trypanosoma cruzi. Nature of the data set: Antitrypanosomal activity against Trypanosoma cruzi CL Brener trypomastigotes infected in Vero cells assessed as parasite lysis at 50 uM after 2 hrs relative to untreated control. It counts as functional. Summed up:
as §1

Calls of active or inactive are those of the source. The calls are words filed in the database; no cut-off is given here.

For the molecule `Cc1ccc2c(c1)=[N+]([O-])C1(CCCC1)[N+]=2[O-]`, the IC50 with Trypanosoma cruzi [1] came to 7.9 µM; in the data set on Leishmania braziliensis [8] it was 8.9 µM; in the data set with Trypanosoma cruzi [14], 15.8 µM. Also, the Activity stood at 14.7% with Trypanosoma cruzi [2]; 24% in the data set on Trypanosoma cruzi [5]; 1.22% in the data set on J774; 56.5% in the data set on Trypanosoma cruzi [9]; 1% in the data set on Trypanosoma cruzi [10]; 52% in the data set on Trypanosoma cruzi [12]. Further, the Activity in the data set with Trypanosoma cruzi [13] worked out at 25%; in the data set on Trypanosoma cruzi [15] it was 59.3%; in the data set on Trypanosoma cruzi [17] it was 39%; in the data set with Trypanosoma cruzi [19], 34.8%; with Trypanosoma cruzi [20] it was 24%. Further, the Ratio came to 8 in data set [3] and 7.1 in [18]. In addition, the outcome in the data set with Trypanosoma cruzi [4] was inactive. Besides, the result in the data set on Leishmania braziliensis [6], in the data set on Trypanosoma cruzi [11] and in the data set on Trypanosoma cruzi [16] was Active. In addition, the CC50 in data set [7] came to 63 µM.
On to `CC1(C)[N+]([O-])=c2ccc(/C=C/c3ccccc3)cc2=[N+]1[O-]`, for which the IC50 was determined as 3.4 µM in the data set with Trypanosoma cruzi [1], 8.5 µM with Trypanosoma cruzi [21], 3.5 µM in the data set with Leishmania braziliensis [8] and 6 µM with Trypanosoma cruzi [14]. Moreover, the Activity in the data set with Trypanosoma cruzi [22] stood at 31%; in the data set with Trypanosoma cruzi [5], 100%; with Trypanosoma cruzi [23] it was 32%; in the data set on Trypanosoma cruzi [9], 78.4%; with Trypanosoma cruzi [10], 3%; with Trypanosoma cruzi [12], 100%. Moreover, the Activity came out at 84% with Trypanosoma cruzi [13], 92.3% with Trypanosoma cruzi [15], 32% with Trypanosoma cruzi [17] and 64% in the data set on Trypanosoma cruzi [20]. The outcome in the data set on Trypanosoma cruzi [16] was Active.

The values above are taken from ChEMBL document CHEMBL1155286, “Second generation of 2H-benzimidazole 1,3-dioxide derivatives as anti-trypanosomatid agents: synthesis, biological evaluation, and mode of action studies” (Eur J Med Chem, 2009).
